By half-life is commonly meant how long it takes for the measured level to halve. Higher therefore signals slow loss. A word on the inhibition in vivo: it is how much of the control response was suppressed.

Active and inactive are the calls of the source. The rule behind the calls is not given here.

Results on three compounds are retold here after ChEMBL document CHEMBL4033799, “Stable and Long-Lasting, Novel Bicyclic Peptide Plasma Kallikrein Inhibitors for the Treatment of Diabetic Macular Edema” (J Med Chem, 2018).

Data set [1] in a line: Aqueous solubility of the compound in buffer. The format is physicochemical.
Data set [2] can be described thus: Half life in mouse plasma at 4 uM measured up to 24 hrs by LC-MS/MS analysis. The format is ADME, cell-free. In outline: (§1)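 Peptide from a 0.16 mM DMSO stock was added to human, rat or mouse plasma (final 4 μM) or to homogenized human vitreous (final 1 μM), with internal standard. Samples were incubated at 37 °C for up to 24 h and extracted with water/acetonitrile/methanol 1:3:3.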

Data set [3] in a line: Half life in rat plasma at 4 uM measured up to 24 hrs by LC-MS/MS analysis. The format is ADME, cell-free. In outline: as §1
The nature of data set [4]: Half life in human vitreous humor at 1 uM measured up to 24 hrs by LC-MS/MS analysis. It counts as ADME, tissue-based. In outline:
as §1

For a further data set, the target named is Kallikrein-6 (Homo sapiens, UniProt Q92876). In words: Inhibition of recombinant human C-terminal His-tagged KLK6 isoform 1 (1 to 244 residues) expressed in HEK293 cells using fluorogenic Boc-QARAMC peptide as substrate by fluorescence based assay. In outline: (§2)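 Human serine proteases were assayed with substrates and conditions set by each supplier's recommendations. Peptides were first screened at 50 μM. Where inhibition was detected, Ki was determined from activity across peptide concentrations using a tight-binding rate equation.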

The next data set has as its target Prothrombin (Homo sapiens, UniProt P00734). As to the kind of experiment: Inhibition of recombinant human alpha thrombin using fluorogenic peptide as substrate by fluorescence based assay. An outline of the steps:
(§3)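 Panel of human serine proteases. Substrates and assay conditions followed each supplier's recommendations. Peptides were first screened at 50 μM. Where inhibition was detectable, hydrolytic activity was measured across a range of peptide concentrations. Ki was obtained by fitting to the tight-binding inhibitor rate equation.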

The target in the next data set is T1, Cathepsin G (Homo sapiens, UniProt P08311).
T1 sequence (P08311 whole entry): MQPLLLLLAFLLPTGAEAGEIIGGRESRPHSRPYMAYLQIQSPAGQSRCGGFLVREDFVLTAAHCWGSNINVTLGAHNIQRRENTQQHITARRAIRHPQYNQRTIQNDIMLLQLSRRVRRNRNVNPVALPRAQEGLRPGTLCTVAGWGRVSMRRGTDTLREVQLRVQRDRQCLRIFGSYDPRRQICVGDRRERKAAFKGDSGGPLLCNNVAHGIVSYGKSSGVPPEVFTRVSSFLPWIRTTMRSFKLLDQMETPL
As to the kind of experiment: Inhibition of recombinant human Cathepsin-G. An outline of the steps: as §3

The target of a further data set is Coagulation factor X (Homo sapiens, UniProt P00742). In words: Inhibition of recombinant human C-terminal 10His-tagged factor Xa (24 to 488 residues) expressed in baculovirus derived insect sf21 cells using fluorogenic Mca-RPKPVE-Nval-WRK(Dnp)-NH2 peptide as substrate by fluorescence based assay. In outline:
as §2

For data set [5], the target named is T2, Complement C1s subcomponent (Homo sapiens, UniProt P09871).
T2 sequence (P09871 whole entry): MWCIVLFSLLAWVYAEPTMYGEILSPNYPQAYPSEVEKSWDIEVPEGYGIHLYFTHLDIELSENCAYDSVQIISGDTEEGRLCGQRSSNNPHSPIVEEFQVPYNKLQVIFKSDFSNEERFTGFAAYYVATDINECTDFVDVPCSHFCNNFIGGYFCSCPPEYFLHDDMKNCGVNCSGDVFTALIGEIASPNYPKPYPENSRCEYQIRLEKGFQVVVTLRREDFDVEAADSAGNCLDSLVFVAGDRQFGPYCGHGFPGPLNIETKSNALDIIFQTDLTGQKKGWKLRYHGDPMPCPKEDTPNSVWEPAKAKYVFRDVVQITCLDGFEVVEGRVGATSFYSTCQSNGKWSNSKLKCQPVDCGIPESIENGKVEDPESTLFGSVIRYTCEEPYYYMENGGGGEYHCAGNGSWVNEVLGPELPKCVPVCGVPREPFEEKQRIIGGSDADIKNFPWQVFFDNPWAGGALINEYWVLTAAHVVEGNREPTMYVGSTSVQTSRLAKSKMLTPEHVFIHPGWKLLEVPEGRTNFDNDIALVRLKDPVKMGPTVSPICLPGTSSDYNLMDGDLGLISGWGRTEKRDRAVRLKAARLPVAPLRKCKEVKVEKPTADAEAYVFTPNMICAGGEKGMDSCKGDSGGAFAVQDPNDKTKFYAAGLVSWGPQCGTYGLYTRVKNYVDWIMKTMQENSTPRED
In words: Inhibition of recombinant human C-terminal 6His-tagged complement component C1s (1 to 688 residues) expressed in mouse NS0 cells using fluorogenic Z-Lys-SBzl peptide as substrate after 5 mins by fluorescence based assay. An outline of the steps: as §2

Data set [6] relates to Rattus norvegicus. As to the kind of experiment: Antiinflammatory activity in Sprague-Dawley rat carrageenan-induced paw edema model assessed as inhibition of paw edema AUC (0 to 2 hrs) at 10 to 30 mg/kg, ip pretreated for 15 mins followed by carrageenan challenge. The format is functional, organism-based. An outline of the steps:
(§4)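 Male Sprague-Dawley rats received peptide IP (30, 10 or 3 mg/kg), or indomethacin IP at 5 mg/kg, 15 min before subplantar carrageenan. Paw volume was followed over time against a vehicle group.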
For orientation: Carrageenan injected into the paw causes an acute inflammation.

Data set [7] concerns Rattus norvegicus. In words: Antiinflammatory activity in Sprague-Dawley rat assessed as inhibition carrageenan-induced paw edema at 30 mg/kg, ip pretreated for 15 mins followed by carrageenan challenge measured at 1 hr post carrageenan challenge. It counts as functional. An outline of the steps: as §4
Data set [8] has as its system Rattus norvegicus. As to the kind of experiment: Antiinflammatory activity in Sprague-Dawley rat assessed as inhibition carrageenan-induced paw edema at 30 mg/kg, ip pretreated for 15 mins followed by carrageenan challenge measured at 2 hrs post carrageenan challenge. The format is functional. In outline:
as §4

The test system of data set [9] is Rattus norvegicus. As to the kind of experiment: Antiinflammatory activity in Sprague-Dawley rat assessed as inhibition carrageenan-induced paw edema at 30 mg/kg, ip pretreated for 15 mins followed by carrageenan challenge measured at 4 hrs post carrageenan challenge. The format is functional. An outline of the steps: as §4
In data set [10] the test system is Rattus norvegicus. As to the kind of experiment: Antiinflammatory activity in Sprague-Dawley rat assessed as inhibition carrageenan-induced paw edema at 30 mg/kg, ip pretreated for 15 mins followed by carrageenan challenge measured at 6 hrs post carrageenan challenge. The format is functional. An outline of the steps: as §4
Data set [11] in a line: Drug level in New Zealand white rabbit ipsialateral eye vitreous humor at 2 mg/ml, administered via ivt injection at early time point measured up to 100 hrs by LC-MS/MS analysis. The format is ADME, tissue-based, Oryctolagus cuniculus. The note with it: ipsilateral eye vitreous humor, topical or ocular, read-out: Drug uptake. An outline of the steps:
(§5)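 Male New Zealand White rabbits (10 weeks old, ~2 kg) received one 50 μL intravitreal injection per eye of peptide at 2 mg/mL in 50 mM sodium phosphate, pH 7.2. Animals were sacrificed at 15 min, 1, 4, 8, 24, 48 and 96 h (3 per time point). Whole vitreous was homogenized, clarified, 0.2 μm filtered and assayed by LC-MS/MS, with a lower limit of detection of 1 ng/mL in vitreous.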

Data set [12] can be described thus: Drug level in New Zealand white rabbit ipsialateral eye vitreous humor at 2 mg/ml, administered via ivt injection at late time point measured up to 100 hrs by LC-MS/MS analysis. It counts as ADME, tissue-based, Oryctolagus cuniculus. The note with it: ipsilateral eye vitreous humor, topical or ocular, read-out: Drug uptake. An outline of the steps: as §5
Data set [13] concerns the target Plasma kallikrein (Rattus norvegicus, UniProt P14272). In words: Inhibition of recombinant Sprague-Dawley rat plasma kallikrein using fluorogenic H-Pro-Phe-Arg-AMC peptide as substrate preincubated for 15 mins followed by substrate addition measured by fluorescence-based assay. The settings on record: read-out: Ki(app).
A short description of data set [14]: Drug level in New Zealand white rabbit contralateral eye vitreous humor at 2 mg/ml, administered via ivt injection by LC-MS/MS analysis. The format is ADME, tissue-based, Oryctolagus cuniculus. The settings on record: in vivo, topical_or_ocular.
In data set [15] the target is Plasma kallikrein (Mus musculus, UniProt P26262).

Take `CC(=O)N[C@H]1CSCc2cc3cc(c2)CSC[C@H](C(=O)N[C@@H](C)C(=O)N(C)CC(=O)N(C)CC(=O)N(C)CC(=O)N[C@H](CCCNC(=N)N)C(=O)N[C@H](CCCNC(=N)N)C(=O)O)NC(=O)[C@H](CC(C)C)NC(=O)[C@@H]2CCCN2C(=O)[C@H](C)NC(=O)[C@H](CC(=O)O)NC(=O)[C@H](Cc2c[nH]c4ccccc24)NC(=O)[C@@H]2CCCN2C(=O)[C@H](CSC3)NC(=O)[C@H](Cc2c[nH]c3ccccc23)NC(=O)[C@@H]2CCCN2C(=O)[C@H](CC(N)=O)NC(=O)[C@H](Cc2c[nH]c3ccccc23)NC(=O)[C@H]([C@@H](C)O)NC(=O)[C@H](CC(N)=O)NC1=O`: in [1], the solubility result is “Soluble”. The half-life at 4 µM in data set [2] and in data set [3] was > 24 h each time. The half-life at 1 µM in data set [4] was > 24 h. Besides, the Ki (on Kallikrein-6; at Prothrombin; on Cathepsin G; on Coagulation factor X; in data set [5]) was > 50 µM each time. Besides, the inhibition result with Rattus norvegicus [6] was “Active”. The inhibition in vivo at 30 mg/kg came out at 71% in the data set with Rattus norvegicus [7], 59% in the data set with Rattus norvegicus [8], 60% in the data set with Rattus norvegicus [9] and 64% in the data set with Rattus norvegicus [10].

For `CC(=O)N[C@H]1CSCc2cc3cc(c2)CSC[C@H](NC(=O)[C@H](CCCCNC(=N)N)NC(=O)[C@H](Cc2ccc(O)cc2)NC(=O)[C@@H]2CCN2C(=O)[C@H](Cc2ccccc2)NC(=O)[C@H](CO)NC1=O)C(=O)N[C@@H](C)CN[C@@H](Cc1cnc[nH]1)C(=O)N[C@@H](CCC(N)=O)C(=O)N[C@@H](CC(=O)O)C(=O)N[C@@H](CC(C)C)C(=O)N[C@H](C(=O)O)CSC3`, the half-life at 4 µM in [2] and in [3] was > 24 h in each case. Further, in [4], the half-life at 1 µM was > 24 h. Moreover, the concentration at 100 h stood at 45 µM in data set [11] and 8 µM in [12].

As for `CC[C@H](C)[C@@H]1NC(=O)[C@H](CC(=O)O)NC(=O)[C@@H]2CCCN2C(=O)[C@H](Cc2ccc(O)cc2)NC(=O)[C@H](Cc2ccc(O)cc2)NC(=O)[C@H](C(C)C)NC(=O)[C@@H]2CSCc3cc(cc(c3)CSC[C@@H](C(=O)N[C@@H](C)C(=O)N(C)CC(=O)N(C)CC(=O)N(C)CC(=O)N[C@H](CCCNC(=N)N)C(=O)N[C@H](CCCNC(=N)N)C(=O)O)NC1=O)CSC[C@H](NC(C)=O)C(=O)N[C@@H](CO)C(=O)N[C@@H](Cc1ccccc1)C(=O)N1CCC1C(=O)N[C@@H](Cc1ccc(O)cc1)C(=O)N[C@@H](CCCCNC(=N)N)C(=O)N2` (some centres not stated), the Ki on Plasma kallikrein [13] was 0.0055 µM; on Kallikrein-6, > 50 µM; at Prothrombin, > 50 µM; on Cathepsin G, > 50 µM; on Coagulation factor X it was 23 µM; in data set [5] it was > 50 µM. This compound also showed a Ki at Plasma kallikrein [15] of 0.045 µM. For the same compound, in [14], the Drug uptake amounted to 1 ng/mL.
